Results published in PubChem BioAssay.
Active and inactive are the calls of the source. Cut-off read from the data, not from the text of the source, unless noted: active = inhibition above about 30%; inactive = the rest.

Legend:
[1] = reduced viability of SK-BR-3 breast cancer cells – cell-based, 24 h, human, pilot screen (AID 572;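 active = viability at or below 10% of carrier control in both of two separate runs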;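 note: compound exposure lasted between 18 and 24 h rather than exactly 24 h; 100% = carrier-treated control wells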); conditions: SK-BR-3 viability, CellTiter-Glo luminescence, at 10 µM, stronger effect = lower value
[2] = HUVEC growth inhibition – cell-based, human, primary screen (AID 575;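 active = viability at or below 30% in both replicate assays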;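 note: 100% = median of untreated cell wells with 0.1% DMSO on each plate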); conditions: HUVEC proliferation, CellTiter-Glo luminescence, 72 h; at 10 µM; stronger effect = lower value
Procedure, shortened: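 Test system: HUVEC primary cells. Quantity: 1250 endothelial cells in each well. Dosing: single-point 10 µM, DMSO 0.1% final. Incubation: 72 h treatment at 37 °C. Measured by: CTG luminescence. Control set: DMSO cell controls and MePR drug controls. Plate: collagen-coated 384-well format.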

[3] = H69AR cell proliferation blockers – human, duplicate replicates, primary screen (AID 580;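 active = viability at or under a set limit in both replicates, limit being median viability minus 3 SD, cut at about 48% in these data, passing the limit was not always enough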;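 note: 100% = mean luminescence of untreated wells and 0% = no signal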); conditions: H69AR lung tumor cells viability, ATP luminescence, 72 h; at 10 µM; stronger effect = lower value
[4] = MRP1 drug-resistance reversers in H69AR cells – cell-based, doxorubicin co-treatment, pilot screen (AID 601;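 active = viability loss from added drug above about 55%, and viability with drug at most 40%, in both replicates, limit read from the data, passing the limit was not always enough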); conditions: CellTiter-Glo, 72 h, at 10 µM; for differential viability (reversal): stronger effect = higher value
[5] = yeast transport mutant growth inhibition pilot in 384-well plates, post-Golgi transport modulator project (AID 636; in the data active = inhibition above about 31%); conditions: absorbance 615 nm, about 18 h, stronger effect = higher value
[6] = growth suppression of yeast trafficking mutant, preliminary HTS, modulators of trafficking downstream of Golgi apparatus project, 1536-format plate, OD 615 nm (AID 637); conditions: yeast transport mutant growth, absorbance 615 nm, 18 h; stronger effect = higher value
[7] = H69AR cells + 2 uM doxorubicin, measured here: viability with 2 uM doxorubicin, stronger effect = lower value
[8] = H69AR cells, compound alone cytotoxicity

| SMILES | viability [1] | viability [2] | viability [3] | differential viability (reversal) ([4]; H69AR cells + 2 uM doxorubicin) | viability [4, 7] [%] | viability [4, 8] [%] | inhibition [5] | inhibition [6] |
| --- | --- | --- | --- | --- | --- | --- | --- | --- |
| c1coc(CN2CN=C(Nc3nc4ccccc4s3)NC2)c1 | 91% (inactive) | 115% (inactive) | 96.4% (inactive) | -0.14% (inactive) | 96.5 | 96.4 | -2.3% (inactive) | -4.18% (inactive) |
| CCOC(=O)N1CCC(N(CCCOC)C(=O)Nc2ccc(CC)cc2)CC1 | 106% (inactive) | 92.7% (inactive) | 98.9% (inactive) | 13% (inactive) | 86 | 98.9 | -0.26% (inactive) | -2.3% (inactive) |
| COCCN(Cc1cc2cc3c(cc2n2nnnc12)OCO3)C(=O)c1ccccc1F | 94% (inactive) | 113% (inactive) | 101% (inactive) | 2.13% (inactive) | 99.3 | 101 | -6.35% (inactive) | -7.27% (inactive) |
| O=C(NCCN1CCOCC1)NC1(C(F)(F)F)Oc2ccc(Cl)cc2O1 (stereo unspecified) | 107% (inactive) | 57.1% (inactive) | 22.6% (active) | -16.8% (inactive) | 39.5 | 22.6 | -7.53% (inactive) | 0% (inactive) |
| COc1ccc2c(c1)C1(Nc3ccccc3-c3nc4ccccc4n31)C(=O)N2 (stereo unspecified) | 88% (inactive) | 57.2% (inactive) | 82.3% (inactive) | -3.61% (inactive) | 85.9 | 82.3 | -8.49% (inactive) | 4.19% (inactive) |
| O=C(NC(=O)c1ccc(Cl)cc1)Nc1cc(N2CCCCC2)ncn1 | 85% (inactive) | 93.9% (inactive) | 91.1% (inactive) | -1.91% (inactive) | 93 | 91.1 | -7.4% (inactive) | 3.87% (inactive) |
| CC(C)CC1NC(=O)N(CC(=O)N2CCN(S(=O)(=O)c3ccc(Cl)cc3)CC2)C1=O (stereo unspecified) | 97% (inactive) | 91.7% (inactive) | 96.4% (inactive) | -19.2% (inactive) | 116 | 96.4 | 0% (inactive) | 5.83% (inactive) |
| CCC1CCCCN1CCCNC(=O)c1ccc(CS(=O)(=O)Cc2ccccc2F)o1 (stereo unspecified) | 106% (inactive) | 114% (inactive) | 92.9% (inactive) | -12.3% (inactive) | 105 | 92.9 | -7.4% (inactive) | 2.73% (inactive) |
| CCOC(=O)CSC1=C(C#N)C(c2ccc3c(c2)OCO3)CC(=O)N1 (stereo unspecified) | 90% (inactive) | 73.1% (inactive) | 13.1% (active) | -52.4% (inactive) | 65.5 | 13.1 | -5.41% (inactive) | -2.36% (inactive) |
| Cc1c2cnn(CC(=O)N3CCN(c4ncccn4)CC3)c(=O)c2c(C)n1Cc1ccc(F)cc1 | 99% (inactive) | 106% (inactive) | 99.5% (inactive) | 2.37% (inactive) | 97.2 | 99.5 | 5.14% (inactive) | -4.73% (inactive) |
| COc1ccc(C2=CC(=O)OC3(CCCCC3)O2)cc1 | 97% (inactive) | 93.2% (inactive) | 56.5% (inactive) | -28.8% (inactive) | 85.3 | 56.5 | -9.18% (inactive) | 7.42% (inactive) |
| O=C(Nc1ccccc1Cl)c1c(F)c(F)c(F)c(F)c1F | 106% (inactive) | 106% (inactive) | 90.2% (inactive) | -7.56% (inactive) | 97.8 | 90.2 | 3.15% (inactive) | 7.09% (inactive) |
| C=CCN1C(=O)CS/C1=C(\C#N)S(=O)(=O)c1ccc(C)cc1 | 114% (inactive) | 96.2% (inactive) | 85.5% (inactive) | -2.67% (inactive) | 88.2 | 85.5 | -5.62% (inactive) | -1.45% (inactive) |
| Cc1cc(S(=O)(=O)N2CCN(c3ncccn3)CC2)ccc1-n1cnnn1 | 94% (inactive) | 120% (inactive) | 97.1% (inactive) | 3.36% (inactive) | 93.7 | 97.1 | -2.8% (inactive) | -0.73% (inactive) |
| CCN(CC)CCCN1C(=O)C(=O)/C(=C(/O)c2ccc3c(c2)OCO3)C1c1ccccn1 (stereo unspecified) | 97% (inactive) | 82.4% (inactive) | 93.3% (inactive) | 4.7% (inactive) | 88.6 | 93.3 | -5.89% (inactive) | 0.32% (inactive) |
| COc1ccc(OC)c(-c2cc(C(=O)NCc3cccs3)no2)c1 | 101% (inactive) | 76.2% (inactive) | 94.4% (inactive) | 7.29% (inactive) | 87.1 | 94.4 | -2.6% (inactive) | -5.74% (inactive) |
| COC(=O)c1ccccc1OCC(=O)NC1CCCCC1 | 96% (inactive) | 106% (inactive) | 90.2% (inactive) | -1.72% (inactive) | 91.9 | 90.2 | -5.21% (inactive) | -6.77% (inactive) |
| O=C(Nc1ccccc1-c1ccccc1)NC1CCN(C(=O)N2CCOCC2)CC1 | 108% (inactive) | 95.9% (inactive) | 103% (inactive) | 3.68% (inactive) | 99.5 | 103 | -3.29% (inactive) | 4.03% (inactive) |
| COc1ccccc1-n1cnc2cc(NS(=O)(=O)c3ccccc3)ccc21 | 62% (inactive) | 101% (inactive) | 87.1% (inactive) | -0.69% (inactive) | 87.8 | 87.1 | -3.15% (inactive) | -6.55% (inactive) |

| SMILES | viability [1] | viability [2] | viability [3] | differential viability (reversal) ([4]; H69AR cells + 2 uM doxorubicin) | viability [4, 7] [%] | viability [4, 8] [%] | inhibition [5] | inhibition [6] |
| --- | --- | --- | --- | --- | --- | --- | --- | --- |
| CC1(C)CC(=O)C2=C(C1)Nc1ccccc1N=C2 | 66% (inactive) | 82.3% (inactive) | 70.3% (inactive) | -19.7% (inactive) | 90 | 70.3 | -0.41% (inactive) | 2.73% (inactive) |
| CC(CN(C)Cc1ccccc1)OC(=O)c1ccc2c(c1)OCCO2 (stereo unspecified) | 93% (inactive) | 85.3% (inactive) | 94.1% (inactive) | 5.22% (inactive) | 88.8 | 94.1 | -7.67% (inactive) | 1.29% (inactive) |
| O=S(=O)(NCc1ccc(Cl)cc1)c1cnc[nH]1 | 103% (inactive) | 98.1% (inactive) | 106% (inactive) | 23.5% (inactive) | 82.7 | 106 | -6.36% (inactive) | -4.59% (inactive) |
| COc1ccc(CCN2C(=O)CC(N3CCOCC3)C2=O)cc1 (stereo unspecified) | 88% (inactive) | 89.4% (inactive) | 96.2% (inactive) | 16.3% (inactive) | 79.9 | 96.2 | 2.05% (inactive) | -7.58% (inactive) |
| CCCc1cc(N2CCCC2)n2nc(C)c(-c3ccccc3)c2n1 | 64% (inactive) | 94.7% (inactive) | 76.6% (inactive) | -3.64% (inactive) | 80.2 | 76.6 | -4.93% (inactive) | 5.27% (inactive) |
| Cc1ccc(-n2c(C)cc3c2CCCC3=O)cc1 | 113% (inactive) | 112% (inactive) | 93.3% (inactive) | -0.79% (inactive) | 94.1 | 93.3 | -9.07% (inactive) | -3.09% (inactive) |
| CC(=O)SCC(=O)N=c1sc2cc(F)ccc2n1C | 90.5% (inactive) | 75.5% (inactive) | 93.4% (inactive) | -2.64% (inactive) | 96.1 | 93.4 | -5.26% (inactive) | 7.78% (inactive) |
| COc1ccc(C(=O)NC(=O)CSc2nnc(-c3ccco3)n2-c2ccccc2)cc1 | 90% (inactive) | 109% (inactive) | 105% (inactive) | 16.3% (inactive) | 88.7 | 105 | -7.3% (inactive) | -0.55% (inactive) |
| Cc1ccc2c(c1C)NC(C(=O)O)C1CC=CC21 (stereo unspecified) | 91% (inactive) | 98.1% (inactive) | 98.2% (inactive) | 1.46% (inactive) | 96.7 | 98.2 | -1.73% (inactive) | -1.09% (inactive) |
| CN(C)C(=O)CSc1nnc2sc3ccccc3n12 | 71% (inactive) | 105% (inactive) | 89.2% (inactive) | -6.11% (inactive) | 95.3 | 89.2 | -8.63% (inactive) | 1.82% (inactive) |
| O=C(c1ccc(Cl)cc1)N1CCCOC1 | 89% (inactive) | 113% (inactive) | 92% (inactive) | 7.33% (inactive) | 84.7 | 92 | -8.11% (inactive) | -1.27% (inactive) |
| CCOC(=O)CSc1nnc2n1C(C)(C)Cc1ccccc1-2 | 110% (inactive) | 111% (inactive) | 101% (inactive) | -5.61% (inactive) | 106 | 101 | 4.32% (inactive) | -0.91% (inactive) |
| CCC(C(=O)NC(C)CCc1ccco1)n1nc(C)n2c(cc3occc32)c1=O (stereo unspecified) | 129% (inactive) | 103% (inactive) | 83.5% (inactive) | -16.1% (inactive) | 99.7 | 83.5 | -6.3% (inactive) | -1.64% (inactive) |
| CCCCCCC(c1c(C)n(C)n(-c2ccccc2)c1=O)c1c(C)n(C)n(-c2ccccc2)c1=O | 90% (inactive) | 99.9% (inactive) | 80.8% (inactive) | 2.09% (inactive) | 78.7 | 80.8 | -3.47% (inactive) | -0.18% (inactive) |
| COc1cc(C(=O)Nc2cc(C)ccn2)cc(OC)c1OC | 90% (inactive) | 89.5% (inactive) | 97.5% (inactive) | 17.6% (inactive) | 79.9 | 97.5 | 0.55% (inactive) | -6.13% (inactive) |
| CN(CC(=O)N1CCCc2c1c(=O)oc1ccc(O)cc21)Cc1ccccc1 | 95% (inactive) | 87.6% (inactive) | 90% (inactive) | -3.29% (inactive) | 93.3 | 90 | -7.3% (inactive) | 0.36% (inactive) |
| CN(C)CCOC(c1ccccc1)c1ccccc1 | 78% (inactive) | 86.9% (inactive) | 87.6% (inactive) | 5.28% (inactive) | 82.3 | 87.6 | -1.69% (inactive) | 2.5% (inactive) |
| CC1CCCC(C)N1C(=O)CSc1nnc(-c2cccs2)o1 (stereo unspecified) | 92% (inactive) | 106% (inactive) | 95.1% (inactive) | -1.69% (inactive) | 96.8 | 95.1 | 0.54% (inactive) | -3.09% (inactive) |
